According to PubChem BioAssay AID463093 (The Scripps Research Institute Molecular Screening Center, 2010):
The source made the active and inactive calls.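 How the source made its calls: active means compound blocking at least 90% of GSTO1 probe labeling in gels, or giving a GSTO1 band over fivefold background; inactive means the rest.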

Target: Glutathione S-transferase omega-1 (Homo sapiens) (UniProt P78417)
Experiment: in situ GSTO1 inhibition versus click-labeling – cell-based, MDA-MB-435, competitive ABPP, click chemistry, fluorescence, mechanism study for GSTO1 inhibitor project, late-stage follow-up (AID 463093)
Conditions: MDA-MB-435 in situ competitive ABPP, gel fluorescence; for fold labeling / inhibition: stronger effect = higher value; for inhibition: in situ competitive ABPP
How it was run: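 Assay system: MDA-MB-435 cells, in situ treatment. Schedule: cells 1 h 37 °C, click 1 h 25 °C. Measured by: SDS-PAGE in-gel fluorescence.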

Chain of Glutathione S-transferase omega-1 (Homo sapiens) (P78417 whole entry, looked up): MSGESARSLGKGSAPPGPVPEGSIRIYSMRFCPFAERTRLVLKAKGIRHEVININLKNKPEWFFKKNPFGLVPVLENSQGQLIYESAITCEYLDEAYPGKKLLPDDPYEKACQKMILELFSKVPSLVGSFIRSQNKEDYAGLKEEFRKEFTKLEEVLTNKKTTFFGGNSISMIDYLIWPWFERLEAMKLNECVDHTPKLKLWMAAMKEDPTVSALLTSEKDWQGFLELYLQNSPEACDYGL

outcome (direct ABPP, click chemistry): active
fold labeling (direct ABPP, click chemistry, click labeling 0.25 uM, at 0.25 µM): > 5
fold labeling (direct ABPP, click chemistry, click labeling 0.5 uM, at 0.5 µM): > 5
fold labeling (direct ABPP, click chemistry, click labeling fold over background 1 uM, at 1 µM): > 5
inhibition (at 1 µM): 100%
inhibition (inhibition, at 0.25 µM): 99%
inhibition (inhibition, at 0.5 µM): 100%
SMILES: C#CCN(CCCN(C(=O)CCl)c1ccc([N+](=O)[O-])cc1)C(=O)C(F)(F)F
